Active and inactive are the calls of the source. No cut-off for these calls is given here.
Biological target: not listed separately
Assay: (§1) Inhibition of rabbit muscle glycogen phosphorylase a
Set-up: species or system Oryctolagus cuniculus
How it was run: (§2)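 Rabbit muscle glycogen phosphorylase a activity was measured in the glycogen-synthesis direction by quantifying phosphate released from glucose-1-phosphate. Values are means of three experiments.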

Q: Which IC50 does the source give for `C[C@H]1[C@H](C)CC[C@]2(C(=O)O)CC[C@]3(C)C(=CC[C@@H]4[C@@]5(C)C[C@@H](O)[C@@H](O)C(C)(C)[C@@H]5CC[C@]43C)[C@H]12` [PYGENIC ACID A] here?
A: Its IC50 is 212 µM.

Q: Which IC50 does the source give for `C[C@H]1[C@H](C)CC[C@]2(C(=O)OCc3ccccc3)CC[C@]3(C)C(=CC[C@@H]4[C@@]5(C)C[C@@H](OC(=O)CCC(=O)O)[C@H](OC(=O)CCC(=O)O)C(C)(C)[C@@H]5CC[C@]43C)[C@H]12` here?
A: Its IC50 is 722 µM.

Q: With `C[C@H]1[C@H](C)CC[C@]2(C(=O)OCc3ccccc3)CC[C@]3(C)C(=CC[C@@H]4[C@@]5(C)C[C@@H]6OC6C(C)(C)[C@@H]5CC[C@]43C)[C@H]12` (single isomer, unassigned) as the molecule, how does the IC50 read?
A: The IC50 was 69.5 µM.

Q: With `CCCOC(=O)[C@]12CC[C@@H](C)[C@H](C)[C@H]1C1=CC[C@@H]3[C@@]4(C)C[C@@H](O)[C@H](O)C(C)(C)[C@@H]4CC[C@@]3(C)[C@]1(C)CC2` as the molecule, how does the IC50 read?
A: The IC50 was 82.5 µM.

Q: Which IC50 does the source give for `C[C@H]1[C@H](C)CC[C@]2(C(=O)OCn3cccn3)CC[C@]3(C)C(=CC[C@@H]4[C@@]5(C)C[C@@H](O)[C@H](O)C(C)(C)[C@@H]5CC[C@]43C)[C@H]12` here?
A: Its IC50 is 62.1 µM.

Q: Which IC50 does the source give for `C[C@H]1[C@H](C)CC[C@]2(C(=O)O)CC[C@]3(C)C(=CC[C@@H]4[C@@]5(C)C[C@H](O)[C@H](O)C(C)(C)[C@@H]5CC[C@]43C)[C@H]12` here?
A: The IC50 was 116 µM.

Q: For `CC(=O)O[C@@H]1C[C@]2(C)[C@H]3CC=C4[C@@H]5[C@@H](C)[C@H](C)CC[C@]5(C(=O)O)CC[C@@]4(C)[C@]3(C)CC[C@H]2C(C)(C)[C@H]1O`, which IC50 is on record?
A: The IC50 was 37.7 µM.

Q: For `C[C@H]1[C@H](C)CC[C@]2(C(=O)O)CC[C@]3(C)C(=CC[C@@H]4[C@@]5(C)C[C@@H](O)[C@H](O)C(C)(C)[C@@H]5CC[C@]43C)[C@H]12` [COROSOLIC ACID], which IC50 is on record?
A: The IC50 was 20 µM.

Q: For `Cc1ccc(S(=O)(=O)O[C@@H]2C[C@]3(C)[C@H]4CC=C5[C@@H]6[C@@H](C)[C@H](C)CC[C@]6(C(=O)OCc6ccccc6)CC[C@@]5(C)[C@]4(C)CC[C@H]3C(C)(C)[C@H]2O)cc1`, which IC50 is on record?
A: Its IC50 is 444 µM.

Q: For `C[C@H]1[C@H](C)CC[C@]2(C(=O)OCc3ccccc3)CC[C@]3(C)C(=CC[C@@H]4[C@@]5(C)C[C@H](O)[C@H](O)C(C)(C)[C@@H]5CC[C@]43C)[C@H]12`, which IC50 is on record?
A: The IC50 was 108 µM.

Q: Which IC50 does the source give for `C[C@H]1[C@H](C)CC[C@]2(C(=O)O)CC[C@]3(C)C(=CC[C@@H]4[C@@]5(C)C[C@@H](OC(=O)c6ccccc6)[C@H](O)C(C)(C)[C@@H]5CC[C@]43C)[C@H]12` here?
A: Its IC50 is 5.1 µM.

Q: For `C[C@H]1[C@H](C)CC[C@]2(C(=O)OCc3ccccc3)CC[C@]3(C)C(=CC[C@@H]4[C@@]5(C)C[C@@H](O)C(=O)C(C)(C)[C@@H]5CC[C@]43C)[C@H]12`, which IC50 is on record?
A: The IC50 was 31.8 µM.

Q: Which IC50 does the source give for `CCOC(=O)[C@]12CC[C@@H](C)[C@H](C)[C@H]1C1=CC[C@@H]3[C@@]4(C)C[C@@H](O)[C@H](O)C(C)(C)[C@@H]4CC[C@@]3(C)[C@]1(C)CC2` here?
A: Its IC50 is 46.7 µM.

Q: For `CCCCOC(=O)[C@]12CC[C@@H](C)[C@H](C)[C@H]1C1=CC[C@@H]3[C@@]4(C)C[C@@H](O)[C@H](O)C(C)(C)[C@@H]4CC[C@@]3(C)[C@]1(C)CC2`, which IC50 is on record?
A: Its IC50 is 92.1 µM.

Q: With `CCCC(=O)O[C@@H]1C[C@]2(C)[C@H]3CC=C4[C@@H]5[C@@H](C)[C@H](C)CC[C@]5(C(=O)O)CC[C@@]4(C)[C@]3(C)CC[C@H]2C(C)(C)[C@H]1OC(=O)CCC` as the molecule, how does the IC50 read?
A: Its IC50 is 78.7 µM.

Q: Which IC50 does the source give for `CCOC(=O)COC(=O)[C@]12CC[C@@H](C)[C@H](C)[C@H]1C1=CC[C@@H]3[C@@]4(C)C[C@@H](O)[C@H](O)C(C)(C)[C@@H]4CC[C@@]3(C)[C@]1(C)CC2` here?
A: The IC50 was 102 µM.

Q: Which IC50 does the source give for `C[C@H]1[C@H](C)CC[C@]2(C(=O)OCc3ccccc3)CC[C@]3(C)C(=CC[C@@H]4[C@@]5(C)C[C@@H](OS(C)(=O)=O)[C@H](O)C(C)(C)[C@@H]5CC[C@]43C)[C@H]12` here?
A: The IC50 was 43.4 µM.

Q: For `C=CCOC(=O)[C@]12CC[C@@H](C)[C@H](C)[C@H]1C1=CC[C@@H]3[C@@]4(C)C[C@@H](O)[C@H](O)C(C)(C)[C@@H]4CC[C@@]3(C)[C@]1(C)CC2`, which IC50 is on record?
A: The IC50 was 91.2 µM.

Q: With `C[C@H]1[C@H](C)CC[C@]2(C(=O)OCc3ccccc3)CC[C@]3(C)C(=CC[C@@H]4[C@@]5(C)C[C@@H](O)[C@@H](O)C(C)(C)[C@@H]5CC[C@]43C)[C@H]12` as the molecule, how does the IC50 read?
A: Its IC50 is 324 µM.

Q: With `C[C@H]1[C@H](C)CC[C@]2(C(=O)OCc3ccccc3)CC[C@]3(C)C(=CC[C@@H]4[C@@]5(C)C[C@@H](O)[C@H](O)C(C)(C)[C@@H]5CC[C@]43C)[C@H]12` as the molecule, how does the IC50 read?
A: The IC50 was 41.2 µM.

Q: With `CC(=O)O[C@@H]1C[C@]2(C)[C@H]3CC=C4[C@@H]5[C@@H](C)[C@H](C)CC[C@]5(C(=O)O)CC[C@@]4(C)[C@]3(C)CC[C@H]2C(C)(C)[C@H]1OC(C)=O` as the molecule, how does the IC50 read?
A: Its IC50 is 35 µM.

Q: Which IC50 does the source give for `COC(=O)[C@]12CC[C@@H](C)[C@H](C)[C@H]1C1=CC[C@@H]3[C@@]4(C)C[C@@H](O)[C@H](O)C(C)(C)[C@@H]4CC[C@@]3(C)[C@]1(C)CC2` [COROSOLIC ACID METHYL ESTER] here?
A: Its IC50 is 33.7 µM.

Q: With `C[C@H]1[C@H](C)CC[C@]2(C(=O)OCc3ccccc3)CC[C@]3(C)C(=CC[C@@H]4[C@@]5(C)C=C(O)C(=O)C(C)(C)[C@@H]5CC[C@]43C)[C@H]12` as the molecule, how does the IC50 read?
A: Its IC50 is 7.31 µM.

Q: For `CCC(=O)O[C@@H]1C[C@]2(C)[C@H]3CC=C4[C@@H]5[C@@H](C)[C@H](C)CC[C@]5(C(=O)O)CC[C@@]4(C)[C@]3(C)CC[C@H]2C(C)(C)[C@H]1O`, which IC50 is on record?
A: Its IC50 is 96.7 µM.

Q: For `CC(=O)OC[C@H]1O[C@@H](OC(=O)[C@]23CC[C@@H](C)[C@H](C)[C@H]2C2=CC[C@@H]4[C@@]5(C)C[C@@H](O)[C@H](O)C(C)(C)[C@@H]5CC[C@@]4(C)[C@]2(C)CC3)[C@H](OC(C)=O)[C@@H](OC(C)=O)[C@@H]1OC(C)=O`, which IC50 is on record?
A: Its IC50 is 373 µM.

Q: Which IC50 does the source give for `CCCCCC(=O)O[C@@H]1C[C@]2(C)[C@H]3CC=C4[C@@H]5[C@@H](C)[C@H](C)CC[C@]5(C(=O)O)CC[C@@]4(C)[C@]3(C)CC[C@H]2C(C)(C)[C@H]1O` here?
A: The IC50 was 3.26 µM.

Q: Which IC50 does the source give for `CCC(=O)O[C@@H]1C[C@]2(C)[C@H]3CC=C4[C@@H]5[C@@H](C)[C@H](C)CC[C@]5(C(=O)O)CC[C@@]4(C)[C@]3(C)CC[C@H]2C(C)(C)[C@H]1OC(=O)CC` here?
A: The IC50 was 73.7 µM.

Q: For `CCCC(=O)O[C@@H]1C[C@]2(C)[C@H]3CC=C4[C@@H]5[C@@H](C)[C@H](C)CC[C@]5(C(=O)O)CC[C@@]4(C)[C@]3(C)CC[C@H]2C(C)(C)[C@H]1O`, which IC50 is on record?
A: Its IC50 is 77.9 µM.

Q: Which IC50 does the source give for `C[C@H]1[C@H](C)CC[C@]2(C(=O)O[C@@H]3O[C@H](CO)[C@@H](O)[C@H](O)[C@H]3O)CC[C@]3(C)C(=CC[C@@H]4[C@@]5(C)C[C@@H](O)[C@H](O)C(C)(C)[C@@H]5CC[C@]43C)[C@H]12` here?
A: The IC50 was 106 µM.

Organism: Oryctolagus cuniculus
Assay: as §1
How it was run: as §2

Q: For `C[C@H]1[C@H](C)CC[C@]2(C(=O)OCC(=O)O)CC[C@]3(C)C(=CC[C@@H]4[C@@]5(C)C[C@@H](O)[C@H](O)C(C)(C)[C@@H]5CC[C@]43C)[C@H]12`, which Activity is on record?
A: The Activity was “inactive”.

Q: Which Activity does the source give for `C[C@H]1[C@H](C)CC[C@]2(C(=O)O)CC[C@]3(C)C(=CC[C@@H]4[C@@]5(C)C[C@@H](OC(=O)CCC(=O)O)[C@H](OC(=O)CCC(=O)O)C(C)(C)[C@@H]5CC[C@]43C)[C@H]12` here?
A: The Activity was “inactive”.

Reference: ChEMBL document CHEMBL1137508, “Pentacyclic triterpenes. Part 5: synthesis and SAR study of corosolic acid derivatives as inhibitors of glycogen phosphorylases” (Bioorg Med Chem Lett, 2007)
